The list is not random: actives were taken first. Their share in the collection is about 3.6%.
Measles CPE: compounds protecting cells from measles virus cytopathic effect, primary screen, measles RdRp inhibitor project, single point, MLSMR library, absorbance; AID 841, 2007; Measles virus-infected cells, CPE protection; protection (pct of control), % at 4 µM; 140,000 compounds, 1.5% hits; in the data active = protection mostly above about 24%, no sharp cut-off; inactive = mostly below about 26%
Yeast lifespan up: compounds extending yeast replicative lifespan, primary screen, S. cerevisiae, OD615. S. cerevisiae growth with nicotinamide; deaD strain in restrictive glucose medium. 130,000 compounds, 0.68% hits. AID 775, 2007. inhibition of the nicotinamide effect, % at 10 µM;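 active = inhibition above a set limit, placed 3 SD over the median of all compounds, cut at about 26% in these data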
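Test system – modified budding yeast, DeaD strain · Compound – single dose 10 µM compound, 0.25% DMSO · Times – culture preincubation 4 h, compound exposure 48 h, both 30 °C · Detection – optical density (absorbance) at 615 nm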
Yeast growth inh: growth inhibitors of yeast BB579 in restrictive medium, primary screen, yeast lifespan-shortening project, S. cerevisiae | OD615, 48 h | inhibition, % at 10 µM | 140,000 compounds, 0.51% hits;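 active = inhibition above a set limit, 3 SD over the mean compound inhibition, cut at about 44% in these data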
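Test system: DeaD yeast strain BB579 / Buffer or medium: restrictive glucose-based CSMM-D medium / Doses: single 10 µM dose / Schedule: 4 h cell preincubation, 48 h compound exposure, 30 °C humidified / Technique: culture absorbance at 615 nm / Controls: amphotericin B positive control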
Phagocyt inh: inhibitors of macrophage phagocytosis, primary screen, imaging, J774A.1 cells, IgG beads; inhibition, % at 5 µM; AID 1029, 2008; J774A.1 macrophage IgG-bead phagocytosis; 110,000 compounds, 0.07% hits;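 active = inhibition above the mean of the plate negative controls plus 5 SD, cut at about 13% in these data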;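 note: phagocytic index as fraction of beads internalized from green versus red external bead signal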
RAM network inh: inhibitors of the yeast RAM network, primary screen, dse1pr::URA3 reporter, 5-FOA selection; S. cerevisiae dse1pr::URA3 reporter, 5-FOA growth OD615, 2 d; analog-sensitive cbk1-as2 kinase mutant strain; inhibition, % at 50 µM; 190,000 compounds, 1.8% hits; AID 868, 2007;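 active = inhibition above a set limit, 3 SD over mean compound inhibition, cut at about 8.4% in these data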;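 note: inhibition rescues growth on 5-FOA so higher OD means more RAM inhibition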
Numbers stand for hits; n = inactive; x = no result shown; + = active, no number; [ ] = another dose, or the depositor's remark.

SMILES	Measles CPE	Yeast lifespan up	Yeast growth inh	Phagocyt inh	RAM network inh
O=C(c1ccccc1F)c1cn(Cc2ccc(F)cc2)c2ccccc12	n	n	n	n	n
Cc1ccc(/C=C2/C(=O)NC(=O)N(CCc3ccc(F)cc3)C2=O)o1	n	32	n	x	n
CSc1ccc(C(=O)C2CCCN(Cc3cnc(SC)nc3)C2)cc1 (configuration not stated)	x	x	x	x	n
CCC(C)C12CN3CCN(CC(C)(C3)C1=O)C2 (configuration not stated)	n	n	n	n	n
O=C1C=Cc2ccccc2C1=O	n	31	n	x	n
Cc1cc(C)cc(N2C(=O)NC(=O)/C(=C\c3cccn3-c3ccc(Cl)cc3)C2=O)c1	n	n	n	n	n
Cc1c(C(c2ccc(Br)cc2)c2c(O)c3ccccc3oc2=O)c(=O)n(-c2ccccc2)n1C (configuration not stated)	x	x	x	x	10
CCOC(=O)c1c(-n2c(C)cc(C=C3C(=O)NC(=S)NC3=O)c2C)sc2c1CCCC2	n	n	n	n	11
CN(C)C(=O)Oc1cccc(-c2cn3cc(Cl)ccc3n2)c1	45	n	n	n	n
COc1ccc(N2CC2c2ccncc2)cc1 (configuration not stated)	x	x	x	x	n
CCOP(=S)(OCC)SCC(=O)NC(C)(CC)C(=O)O (configuration not stated)	n	n	n	n	n
CCOC(=O)c1c(C)[nH]c(C(=O)C(C)N2CCCC2)c1C (configuration not stated)	x	x	x	x	n
CCOc1cc(/C=C2/C(=O)NC(=O)N(c3ccc(CC)cc3)C2=O)ccc1OC(=O)c1cccs1	n	n	n	x	n
CCC(=NCCCn1ccnc1)c1c(O)n(Cc2ccccc2)c(=O)[nH]c1=O	n	n	n	n	n
CCn1c(O)c(C=Nc2ccc(N3CCOCC3)c(Br)c2)c(=O)n(CC)c1=S	n	n	n	n	n
Cc1nn(C)c(C)c1P(=S)(c1c(C)nn(C)c1C)N(C)C	n	n	n	n	n
COC(=O)C(O)(c1c[nH]c2ccccc12)C(F)(F)F (configuration not stated)	n	n	n	x	n
CN(C)C(=O)Oc1ccc(-c2cn3cc(Cl)ccc3n2)cc1	n	n	n	n	n
Cc1nc2c(-c3ccccc3)c(C)nn2c(C)c1CCC(=O)N1CCC2(CC1)OCCO2	n	x	n	x	n
Brc1ccc2[nH]cc(/C=N/N3CCCCC3)c2c1	n	n	n	n	n
Cc1nc2cc(-c3cccc(F)c3)nn2c(C)c1CCC(=O)N1CCC2(CC1)OCCO2	25	n	n	n	n
CCC(=NCc1cc(OC)cc(OC)c1)c1c(O)n(C)c(=O)n(C)c1=O	n	n	n	n	n
CCN1/C(=C\C=C\C2=[N+](CC)c3ccccc3C2(C)C)C(C)(C)c2ccccc21	n	n	n	+[artifact]	n
CCOP(=O)(OCC)C(NC(=O)c1ccccc1)=C(Cl)Cl	n	n	n	x	n
NP(=O)(OCC(F)(F)F)Oc1ccc(Cl)cc1 (configuration not stated)	n	n	n	n	n
SMILES	Measles CPE	Yeast lifespan up	Yeast growth inh	Phagocyt inh	RAM network inh
CCCCn1c(NC(=O)c2ccco2)c(C(=O)OCC)c2nc3ccccc3nc21	n	n	n	n	n
Cc1ccc(/C=C2\C(=O)NC(=S)N(c3ccccc3F)C2=O)s1	n	41	55	n	n
COc1ccc(C)cc1NC(=O)N1CCC2(CC1)OCCO2	x	x	x	x	n
CCCCn1c(NS(=O)(=O)c2ccc(C)cc2)c(C(=O)OCC)c2nc3ccccc3nc21	n	93	n	n	n
COc1ccccc1Cn1c(SCC(=O)C(C)(C)C)nc2cc(C(=O)N3CCC4(CC3)OCCO4)ccc2c1=O	x	x	x	x	11
CCCC(C)C1(CC)C(=O)NC(=Nc2ccc(F)cc2)NC1=O (configuration not stated)	38	n	n	n	n
COc1ccc(-n2cnc3cc(C(=O)N4CCC5(CC4)OCCO5)ccc32)cc1	x	x	x	x	n
O=c1c2ccccc2nc(-c2ccc(Cl)cc2Cl)n1-c1nccs1	n	n	n	n	n
COC(=O)C(O)(c1ccc(NC(=S)NC(=O)c2ccc(Cl)cc2Cl)c(C)c1)C(F)(F)F (configuration not stated)	n	n	n	x	9.3
CSc1ccc(C(c2c(O)c3ccccc3oc2=O)c2c(C)n(C)n(-c3ccccc3)c2=O)cc1 (configuration not stated)	x	x	x	x	n
CCN(CC)CCNC(=O)c1c(O)c2ccccc2n(Cc2ccccc2)c1=O	n	n	n	n	n
CC(C)(C)C(O)C(Oc1ccc(Cl)cc1)n1cncn1 (configuration not stated)	n	n	91	n	n
Cc1cc(/C=C2\C(=O)NC(=O)N(c3cccc(Br)c3)C2=O)c(C)n1C	39	n	n	x	n
CCN(CC)CCCNC(=O)c1c(O)c2ccccc2n(Cc2ccccc2)c1=O	77	n	n	x	n
Clc1ccc(COC(Cn2ccnc2)c2ccc(Cl)cc2Cl)c(Cl)c1 (configuration not stated)	n	n	100	x	n
NC(=O)CN1CCCC1=O	n	n	n	x	n
Cc1cc(/C=C2\C(=O)NC(=O)N(c3ccc(Br)cc3)C2=O)c(C)n1C	x	x	x	x	11
Cc1cc(C)cc(N2C(=O)NC(=O)/C(=C\c3cccn3-c3ccccc3)C2=O)c1	n	n	n	x	9.8
CC(=O)c1ccc2c(c1)C1C(Cl)C(Sc3ccccc3[N+](=O)[O-])CC1C(C(=O)O)N2 (configuration not stated)	n	n	n	n	11
COC(=O)C(O)(c1cn(C)c2ccccc12)C(F)(F)F (configuration not stated)	46	n	n	n	n
CCn1c(O)c(C=Nc2ccc(N3CCOCC3)cc2)c(=O)n(CC)c1=S	35	n	n	n	n
O=C(N/N=C/c1c(O)n(CCc2ccccc2)c(=O)[nH]c1=O)c1ccncc1	n	n	n	n	n
Oc1ccccc1/C=N/NP(=S)(c1ccccc1)c1ccccc1	x	x	x	x	8.6
CC(C)CC(=O)NC(Oc1ccc(Cl)cc1)C(Cl)(Cl)Cl (configuration not stated)	n	n	n	x	n
CCOC(=O)C1=C(NC(=S)NC(=O)c2ccccc2)c2ccccc2CC12CCCC2	62	n	n	n	n
CC[N+](CC)(CC)CCCOC(=O)C(O)(c1ccccc1)C1CCCCC1 (configuration not stated)	n	n	n	n	n
O=C(c1ccccc1F)c1cn(Cc2ccccc2)c2ccccc12	n	n	n	n	11
Cc1cc(C)c(C2=NOC(O)(C(F)(F)F)C2)c(=O)[nH]1 (configuration not stated)	27	n	n	n	n
CCCC(C)C1(CC)C(=O)NC(=Nc2ccccc2)NC1=O (configuration not stated)	n	x	n	x	n
